{"data": "Published values pooled from the literature", "target": "Serine/threonine-protein kinase TBK1 (TBK1, Homo sapiens, UniProt Q9UHD2)", "Residues used in one study (Q9UHD2 1-729)": "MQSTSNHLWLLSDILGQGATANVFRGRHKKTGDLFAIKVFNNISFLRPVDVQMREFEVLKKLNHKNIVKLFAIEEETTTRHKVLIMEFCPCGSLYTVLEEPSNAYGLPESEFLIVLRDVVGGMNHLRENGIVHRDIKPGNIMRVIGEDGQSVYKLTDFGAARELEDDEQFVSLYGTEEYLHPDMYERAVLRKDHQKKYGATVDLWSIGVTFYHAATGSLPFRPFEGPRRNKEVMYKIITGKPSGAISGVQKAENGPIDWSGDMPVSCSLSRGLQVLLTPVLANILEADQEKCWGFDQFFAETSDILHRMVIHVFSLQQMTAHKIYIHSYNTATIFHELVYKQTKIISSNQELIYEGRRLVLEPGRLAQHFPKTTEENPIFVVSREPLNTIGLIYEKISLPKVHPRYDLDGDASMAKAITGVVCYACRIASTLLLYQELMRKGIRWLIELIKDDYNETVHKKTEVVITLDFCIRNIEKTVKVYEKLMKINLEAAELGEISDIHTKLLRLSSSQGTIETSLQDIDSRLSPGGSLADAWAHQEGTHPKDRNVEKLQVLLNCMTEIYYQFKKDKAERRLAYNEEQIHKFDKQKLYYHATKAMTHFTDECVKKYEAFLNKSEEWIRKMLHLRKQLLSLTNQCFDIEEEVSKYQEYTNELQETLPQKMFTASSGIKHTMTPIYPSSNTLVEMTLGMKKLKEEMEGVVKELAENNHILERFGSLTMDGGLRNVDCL", "note": "Protocols differ between the studies behind these lines."}
{"Structure (SMILES)": "O=C(c1ccc(Nc2ncc(Cl)c(-c3cc4ccccc4s3)n2)cc1)N1CCC(N2CCCC2)CC1", "assay": "binding, competition with immobilised ligand", "setting": "1 µM", "remaining binding": "11%"}
{"Structure (SMILES)": "C=CC(=O)N1CCC(C(=O)NCC(=O)N2CCN(c3nc(-c4cnc(N)nc4C(F)F)nc(N4CCOCC4)n3)CC2)CC1", "assay": "binding, competition with immobilised ligand", "setting": "1 µM", "remaining binding": "91%"}
{"Structure (SMILES)": "C[C@H]1CCN(c2nccc(-c3cnn4ncccc34)n2)C1", "assay": "binding", "setting": "1 µM", "remaining binding": "80%"}
{"Structure (SMILES)": "O=C(Nc1ccc(Oc2ccc(F)cc2)cc1)N1CCc2ncccc2[C@H]1c1ccc(F)cc1", "assay": "cell-free assay, competition with immobilised ligand", "setting": "1 µM", "remaining binding": "81%"}
{"Structure (SMILES)": "CCN1CCN(Cc2ccc(C(=O)Nc3ccc(C)c(Oc4ccc5c(c4)CC(=O)N5)c3)cc2C(F)(F)F)CC1", "assay": "binding, competition with immobilised ligand", "setting": "1 µM", "remaining binding": "50%"}
{"Structure (SMILES)": "COc1cnc(Nc2cccc(S(N)(=O)=O)c2)nc1N1CCN(c2ccccc2)C(=O)C1", "assay": "binding, competition with immobilised ligand", "setting": "1 µM", "remaining binding": "61%"}
{"Structure (SMILES)": "CC(C)(O)c1cncc(-c2nc3ccc(F)cc3n2C2CC2)c1", "assay": "cell-free assay, competition with immobilised ligand", "setting": "1 µM", "remaining binding": "72%"}
{"Structure (SMILES)": "O=C(NCC1CCOCC1)c1n[nH]cc1NC(=O)c1c(F)cccc1F", "assay": "binding, competition with immobilised ligand", "setting": "1 µM", "remaining binding": "96%"}
{"Structure (SMILES)": "CN(CCCC(F)(F)F)c1nccc(-c2cnn3ncccc23)n1", "assay": "binding", "setting": "1 µM", "remaining binding": "91%"}
{"Structure (SMILES)": "Nc1ncc2c(n1)-c1c([nH]c3ccc(C#CC4CC4)cc13)CCCC2", "assay": "binding, competition with immobilised ligand", "setting": "1 µM", "remaining binding": "88%"}
{"Structure (SMILES)": "COc1ccc2c(c1)O[C@H](c1ccc(OC)c(OC)c1)C[C@@H]2NC(=O)C1(c2ccc3c(c2)OC(F)(F)O3)CC1", "assay": "cell-free assay, competition with immobilised ligand", "setting": "1 µM", "remaining binding": "99%"}
{"Structure (SMILES)": "Cc1cnc(Nc2ccc(C(=O)N3CCC(N4CCCC4)CC3)cc2)nc1-c1cc2ccccc2s1", "assay": "binding, competition with immobilised ligand", "setting": "1 µM", "remaining binding": "4.5%"}
{"Structure (SMILES)": "CN(C)c1ncc(F)c(-c2cnn3ncccc23)n1", "assay": "binding", "setting": "1 µM", "remaining binding": "86%"}
{"Structure (SMILES)": "CS(=O)(=O)N1CCCC(NC(=O)[C@H](CCC2CCCCC2)NC(=O)c2ccc(CNC(=O)c3cnc4ccccn34)cc2)C1 (stereo partly drawn)", "assay": "cell-free assay, competition with immobilised ligand", "setting": "0.1 µM", "remaining binding": "75%"}
{"Structure (SMILES)": "c1cnn2ncc(-c3ccnc(N4CCC45COC5)n3)c2c1", "assay": "binding", "setting": "1 µM", "remaining binding": "41%"}
{"Structure (SMILES)": "CNCc1ccccc1-c1csc([C@@H](C)Nc2nc(C)nc3cc(OC)c(OC)cc23)c1", "assay": "cell-free assay, competition with immobilised ligand", "setting": "1 µM", "remaining binding": "100%"}
{"Structure (SMILES)": "COc1cnc(Nc2cccc(S(N)(=O)=O)c2)nc1N1CCN(c2ccccc2)CC1", "assay": "binding, competition with immobilised ligand", "setting": "1 µM", "remaining binding": "61%"}
{"Structure (SMILES)": "F[C@@H]1CCN(c2nccc(-c3cnn4ncccc34)n2)C1", "assay": "binding", "setting": "1 µM", "remaining binding": "84%"}
{"Structure (SMILES)": "O=C(NC[C@@H]1[C@H]2CN(C(=O)OCc3cc(C(F)(F)F)cc(C(F)(F)F)c3)C[C@@H]12)c1ccc2[nH]nnc2c1", "assay": "cell-free assay, competition with immobilised ligand", "setting": "1 µM", "remaining binding": "100%"}
{"Structure (SMILES)": "N[C@H]1CCN(c2nccc(-c3cnn4ncccc34)n2)C1", "assay": "binding", "setting": "1 µM", "remaining binding": "100%"}
{"Structure (SMILES)": "O=C(NCCCN1CCOCC1)c1ccc(Nc2ncc(Cl)c(-c3ccc(Cl)s3)n2)cc1", "assay": "binding, competition with immobilised ligand", "setting": "1 µM", "remaining binding": "23%"}
